Measurements as given in PMC5743405 (International Journal of Oncology, 2017).
Where two headings read alike, the source gives them in different places.

Key:
GPCR receptors = test: PathHunter β-arrestin gpcrMAX panel, antagonist mode; assay type: cell-based; details: summary of Table II
Summary of the method: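 GPCR-ED fusion and β-arrestin-EA fusion; arrestin recruitment restores β-galactosidase, read by chemiluminescence. Antagonist mode uses EC80 agonist challenge. % inhibition = 100 × (1 − (test − vehicle RLU)/(EC80 control − vehicle RLU)). Hit requires >35% inhibition and mean RLU below EC80 RLU − 3 × EC80 SD.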

AGTR1 = test: PathHunter β-arrestin; assay type: cell-based; details: agonist mode, 6 μM
Summary of the method: (§1)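 β-Arrestin recruitment assay: the enzyme acceptor is fused to β-arrestin and the ED fragment to the GPCR. Recruitment restores β-galactosidase, read by chemiluminescence. % activity = 100% × (test − vehicle)/(max control ligand − vehicle). % inhibition = 100% × (1 − (test − vehicle)/(EC80 control − vehicle)). An agonist hit needs >30% activity and RLU > baseline + 3×SD. An antagonist hit needs >35% inhibition and RLU < EC80 RLU − 3×SD.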

AVPR1B = test: PathHunter β-arrestin; assay type: cell-based; details: antagonist mode, 6 μM
Summary of the method: as §1

C3AR1 = test: PathHunter β-arrestin; assay type: cell-based; details: antagonist mode, 6 μM
Summary of the method: as §1

CALCRL-RAMP1 = test: PathHunter β-arrestin; assay type: cell-based; details: antagonist mode, 6 μM
Summary of the method: as §1

CALCR-RAMP2 = test: PathHunter β-arrestin; assay type: cell-based; details: agonist mode, 6 μM
Summary of the method: as §1

CCR4 = test: PathHunter β-arrestin; assay type: cell-based; details: antagonist mode, 6 μM
Summary of the method: (§2)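 Engineered cells express the receptor fused to one β-galactosidase fragment (ED) and β-arrestin fused to the complementing fragment (EA). Receptor activation recruits β-arrestin, which restores enzyme activity, and this is read by chemiluminescence (RLU). Agonist % activity is 100% × (test − vehicle)/(maximal control ligand − vehicle). Antagonist mode is challenged with an EC80 control agonist, and % inhibition is 100% × (1 − (test − vehicle)/(EC80 − vehicle)). Hits require >30% activity or >35% inhibition, plus a 3×SD RLU margin.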

CCR5 = test: PathHunter β-arrestin; assay type: cell-based; details: antagonist mode, 6 μM
Summary of the method: as §2

CCR6 = test: PathHunter β-arrestin; assay type: cell-based; details: antagonist mode, 6 μM
Summary of the method: as §2

CCR7 = test: PathHunter β-arrestin; assay type: cell-based; details: 6 μM
Summary of the method: as §2

CXCR7 = test: PathHunter β-arrestin; assay type: cell-based; details: antagonist mode, 6 μM
Summary of the method: as §2

EDG4 = test: PathHunter β-arrestin; assay type: cell-based; details: antagonist mode, 6 μM
Summary of the method: as §2

EDG6 = test: PathHunter β-arrestin; assay type: cell-based; details: 6 μM
Summary of the method: as §2

FFAR1 = test: PathHunter β-arrestin; assay type: cell-based; details: agonist mode, 6 μM
Summary of the method: as §2

GPR119 = test: PathHunter β-arrestin; assay type: cell-based; details: 6 μM
Summary of the method: (§3)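 Vendor-run (DiscoveRx) PathHunter enzyme fragment complementation. β-Arrestin carries the EA fragment and the receptor carries ED; recruitment restores β-gal activity, read by chemiluminescence (RLU). Agonist % activity = vehicle-subtracted RLU relative to max control ligand (gpcrMAX) or to vehicle (orphanMAX). Antagonist % inhibition = 100% × (1 − vehicle-subtracted sample RLU / vehicle-subtracted EC80 agonist control RLU).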

HRH2 = test: PathHunter β-arrestin; assay type: cell-based; details: 6 μM
Summary of the method: as §3

KISS1R = test: PathHunter β-arrestin; assay type: cell-based; details: 6 μM
Summary of the method: as §3

MC4R = test: PathHunter β-arrestin; assay type: cell-based; details: 6 μM
Summary of the method: as §3

MRGPRX2 = test: PathHunter β-arrestin; assay type: cell-based; details: antagonist mode, 6 μM
Summary of the method: as §3

MTNR1A = test: PathHunter β-arrestin; assay type: cell-based; details: 6 μM
Summary of the method: as §3

NMU1R = test: PathHunter β-arrestin; assay type: cell-based; details: 6 μM
Summary of the method: as §3

NPBWR1 = test: PathHunter β-arrestin; assay type: cell-based; details: agonist mode, 6 μM
Summary of the method: as §3

NPY2R = test: PathHunter β-arrestin; assay type: cell-based; details: antagonist mode, 6 μM
Summary of the method: as §3

OPRM1 = test: PathHunter β-arrestin; assay type: cell-based; details: 6 μM
Summary of the method: (§4)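 β-Arrestin recruitment to GPCR read by β-galactosidase fragment complementation and chemiluminescence. Agonist: % = 100 × (test − vehicle)/(max control ligand − vehicle), hit at >30% and RLU > baseline + 3 SD. Antagonist, against EC80 agonist: % inhibition = 100 × (1 − (test − vehicle)/(EC80 − vehicle)), hit at >35% and RLU < EC80 − 3 SD.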

PRLHR = test: PathHunter β-arrestin; assay type: cell-based; details: antagonist mode, 6 μM
PROKR1 = test: PathHunter β-arrestin; assay type: cell-based; details: 6 μM
Summary of the method: as §4

PTAFR = test: PathHunter β-arrestin; assay type: cell-based; details: 6 μM
Summary of the method: as §4

PTGER3 = test: PathHunter β-arrestin; assay type: cell-based; details: 6 μM
Summary of the method: as §4

PTGFR = test: PathHunter β-arrestin; assay type: cell-based; details: antagonist mode, 6 μM
[1] = system: JJ012 chondrosarcoma cells; test: immunocytochemistry, PRP-1 localization; assay type: cell-based, human; details: PRP-1 antibody, Zenon Alexa Fluor 488; DAPI nuclear stain
TLR6 = test: RT2 qPCR primer assay, JJ012 cells; assay type: cell-based, human
Summary of the method: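 RNA was extracted, checked by spectrophotometry and reverse-transcribed. Custom RT2 SYBR-Green primer assays were run on three samples in technical triplicate. Ct was normalised to mean GAPDH/ACTB, ΔΔCt taken versus control, and fold change = 2^−ΔΔCt.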

mTOR kinase (mTORC1) = details: chondrosarcoma; ref [4],[5]; cited from earlier work
[2] = system: G1/S phase cell cycle progression; details: chondrosarcoma, cited from earlier work

With Proline rich polypeptide 1 [PRP-1] the “GPCR coupling, antagonist mode” value (GPCR receptors) was “no indication that PRP-1 was G protein coupled”, the “% Activity” value (AGTR1) was 2% and the “% Inhibition” value (AVPR1B) was −2%. The “% Inhibition” value (C3AR1) was −2%, the “% Inhibition” value (CALCRL-RAMP1) was 4% and the “% Activity” value (CALCR-RAMP2) was 2%. The “% Inhibition” value (CCR4) was 2%, the “% Inhibition” value (CCR5) was −2% and the “% Inhibition” value (CCR6) was 2%. The “% Activity” value (CCR7; agonist mode) was 1%, the “% Inhibition” value (CCR7; antagonist mode) was −2% and the “% Inhibition” value (CXCR7) was −2%. The “% Inhibition” value (EDG4) was 5%, the “% Activity” value (EDG6; agonist mode) was −2% and the “% Inhibition” value (EDG6; antagonist mode) was 4%. For the same substance, the “% Activity” value (FFAR1) was 3%, the “% Activity” value (GPR119; agonist mode) was 3% and the “% Inhibition” value (GPR119; antagonist mode) was −1%. For the same substance, the “% Activity” value (HRH2; agonist mode) was 1%, the “% Inhibition” value (HRH2; antagonist mode) was 1% and the “% Activity” value (KISS1R; agonist mode) was 1%. The “% Inhibition” value (KISS1R; antagonist mode) was 3%, the “% Activity” value (MC4R; agonist mode) was −1% and the “% Inhibition” value (MC4R; antagonist mode) was −6%. The “% Inhibition” value (MRGPRX2) was −8%, the “% Activity” value (MTNR1A; agonist mode) was 2% and the “% Inhibition” value (MTNR1A; antagonist mode) was −9%. For the same substance, the “% Activity” value (NMU1R; agonist mode) was 1%, the “% Inhibition” value (NMU1R; antagonist mode) was −3% and the “% Activity” value (NPBWR1) was 3%. For the same substance, the “% Inhibition” value (NPY2R) was −2%, the “% Activity” value (OPRM1; agonist mode) was 1% and the “% Inhibition” value (OPRM1; antagonist mode) was −2%. The “% Inhibition” value (PRLHR) was −3%, the “% Activity” value (PROKR1; agonist mode) was 2% and the “% Inhibition” value (PROKR1; antagonist mode) was −2%. The “% Activity” value (PTAFR; agonist mode) was 1%, the “% Inhibition” value (PTAFR; antagonist mode) was −8% and the “% Activity” value (PTGER3; agonist mode) was 1%. For the same substance, the “% Inhibition” value (PTGER3; antagonist mode) was −2%, the “% Inhibition” value (PTGFR) was 1% and the localization [1] was “manifested its presence in the nucleus”. The gene expression (TLR6; 1 μg/ml PRP-1, heat map, vs nontreated control, technical triplicates) was “high expression”, the “fold change (∆Ct)” value (TLR6; qRT-PCR) was “did not report significant fold change” and the “mTOR kinase (mTORC1) inhibition” value (mTOR kinase (mTORC1)) was “mTOR kinase (mTORC1) inhibitor in chondrosarcoma”. For the same substance, the cell cycle progression ([2]; ref [4],[5]) was “halting G1/S phase cell cycle progression” and the cell cycle progression ([2]; ref [6]) was “halts cell cycle progression in G1/S transition”.
